# Data reported in ChEMBL document CHEMBL3351505, “Ultrasound-assisted synthesis of novel 1,2,3-triazoles coupled diaryl sulfone moieties by the CuAAC reaction, and biological evaluation of them as antioxidant and antimicrobial agents” (Eur J Med Chem, 2014).
# Active and inactive are the calls of the source. The rule behind the calls is not given here.
# What was measured:
# Staphylococcus aureus [1] = assay: Antibacterial activity against Staphylococcus aureus ATCC 29213 using 100 uL of test compound after 24 hrs by agar well diffusion method; format: functional
# In short: (§1)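 Agar well diffusion. Nutrient agar was spread with bacterial suspension at 1×10⁸ CFU/mL, and 10 mm wells were cut. Wells were loaded with compound solution made at 200 mg per 1 mL DMSO. Plates were incubated 24 h at 37 °C and inhibition zones were measured. DMSO served as the negative control.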
# Bacillus subtilis [2] = assay: Antibacterial activity against Bacillus subtilis ATCC 6633 using 100 uL of test compound after 24 hrs by agar well diffusion method; format: functional; in short: as §1
# Priestia megaterium [3] = assay: Antibacterial activity against Bacillus megaterium ATCC 9885 using 100 uL of test compound after 24 hrs by agar well diffusion method; format: functional; in short: as §1
# Micrococcus luteus [4] = assay: Antibacterial activity against Sarcina lutea using 100 uL of test compound after 24 hrs by agar well diffusion method; format: functional; in short: as §1
# Klebsiella pneumoniae [5] = assay: Antibacterial activity against Klebsiella pneumoniae ATCC 13883 using 100 uL of test compound after 24 hrs by agar well diffusion method; format: functional; in short: as §1
# Pseudomonas aeruginosa [6] = assay: Antibacterial activity against Pseudomonas aeruginosa ATCC 27953 using 100 uL of test compound after 24 hrs by agar well diffusion method; format: functional; in short: as §1
# Escherichia coli [7] = assay: Antibacterial activity against Escherichia coli ATCC 25922 using 100 uL of test compound after 24 hrs by agar well diffusion method; format: functional; in short: as §1
# Candida albicans [8] = assay: Antifungal activity against Candida albicans NRRL Y-477 using 100 uL of test compound after 48 hrs by agar well diffusion method; format: functional
# In short: as §1, with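 “Sabouraud dextrose” for “Nutrient”, “yeast or fungal” for “bacterial”, “1×10⁶” for “1×10⁸”, “48” for “24”, “28” for “37”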
# Saccharomyces cerevisiae [9] = assay: Antifungal activity against Saccharomyces cerevisiae using 100 uL of test compound after 48 hrs by agar well diffusion method; format: functional
# In short: as §1, with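 “Sabouraud dextrose” for “Nutrient”, “yeast or fungal” for “bacterial”, “1×10⁶” for “1×10⁸”, “48” for “24”, “28” for “37”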
# Aspergillus niger [10] = assay: Antifungal activity against Aspergillus niger using 100 uL of test compound after 48 hrs by agar well diffusion method; format: functional
# In short: as §1, with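 “Sabouraud dextrose” for “Nutrient”, “yeast or fungal” for “bacterial”, “1×10⁶” for “1×10⁸”, “48” for “24”, “28” for “37”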
# Staphylococcus aureus [11] = assay: Antibacterial activity against Staphylococcus aureus ATCC 29213 after 24 hrs by two fold serial dilution method; format: functional
# Bacillus subtilis [12] = assay: Antibacterial activity against Bacillus subtilis ATCC 6633 after 24 hrs by two fold serial dilution method; format: functional
# Priestia megaterium [13] = assay: Antibacterial activity against Bacillus megaterium ATCC 9885 after 24 hrs by two fold serial dilution method; format: functional
# Micrococcus luteus [14] = assay: Antibacterial activity against Sarcina lutea after 24 hrs by two fold serial dilution method; format: functional
# Klebsiella pneumoniae [15] = assay: Antibacterial activity against Klebsiella pneumoniae ATCC 13883 after 24 hrs by two fold serial dilution method; format: functional
# Pseudomonas aeruginosa [16] = assay: Antibacterial activity against Pseudomonas aeruginosa ATCC 27953 after 24 hrs by two fold serial dilution method; format: functional
# Escherichia coli [17] = assay: Antibacterial activity against Escherichia coli ATCC 25922 after 24 hrs by two fold serial dilution method; format: functional
# Candida albicans [18] = assay: Antifungal activity against Candida albicans NRRL Y-477 after 48 hrs by two fold serial dilution method; format: functional
# In short: (§2)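 Two-fold serial broth dilution in a suitable broth, run only on compounds giving inhibition zones of at least 16 mm. Final concentrations were […]. Each 5 mL received 0.1 mL inoculum and was incubated 48 h at 28 °C. MIC was the lowest concentration without growth.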
# Saccharomyces cerevisiae [19] = assay: Antifungal activity against Saccharomyces cerevisiae after 48 hrs by two fold serial dilution method; format: functional; in short: as §2
# Aspergillus niger [20] = assay: Antifungal activity against Aspergillus niger after 48 hrs by two fold serial dilution method; format: functional; in short: as §2
# [21] = Antioxidant activity assessed as DPPH free radical scavenging activity by spectrophotometric assay; format: physicochemical
# In short: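 Sample solutions at several concentrations were added to 0.004% DPPH in methanol and incubated 60 min in the dark. Absorbance was read at 517 nm against a blank. Inhibition % = (A_blank − A_sample)/A_blank × 100, where the control contained all reagents except the test compound.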
SMILES,diameter of the inhibition zone (DIZ) (Staphylococcus aureus [1]),diameter of the inhibition zone (DIZ) (Bacillus subtilis [2]),diameter of the inhibition zone (DIZ) (Priestia megaterium [3]),diameter of the inhibition zone (DIZ) (Micrococcus luteus [4]),diameter of the inhibition zone (DIZ) (Klebsiella pneumoniae [5]),diameter of the inhibition zone (DIZ) (Pseudomonas aeruginosa [6]),diameter of the inhibition zone (DIZ) (Escherichia coli [7]),diameter of the inhibition zone (DIZ) (Candida albicans [8]),diameter of the inhibition zone (DIZ) (Saccharomyces cerevisiae [9]),diameter of the inhibition zone (DIZ) (Aspergillus niger [10]),MIC (Bacillus subtilis [12]),"MIC (Priestia megaterium [13]; ATCC 9885, 24 h)",MIC (Micrococcus luteus [14]),MIC (Pseudomonas aeruginosa [16]),"MIC (Escherichia coli [17]; ATCC 25922, 24 h)",MIC (Saccharomyces cerevisiae [19]),MIC (Aspergillus niger [20]),IC50 [21],"MIC (Klebsiella pneumoniae [15]; ATCC 13883, 24 h)","MIC (Staphylococcus aureus [11]; ATCC 29213, 24 h)",further results
CC(Cc1cn(Cc2ccccc2)nn1)(OCc1cn(Cc2ccccc2)nn1)c1ccc(S(=O)(=O)c2ccccc2)cc1 (centres undefined),14 mm,14 mm,17 mm,17 mm,15 mm,19 mm,18 mm,16 mm,14 mm,34 mm,inactive,200 µg/mL,200 µg/mL,200 µg/mL,200 µg/mL,inactive,25 µg/mL,600 µg/mL,–,–,"MIC (Staphylococcus aureus [11]): inactive; MIC (Klebsiella pneumoniae [15]): inactive; MIC (Candida albicans [18]; NRRL Y-477, 48 h): 200 µg/mL"
CC(Cc1cn(CC(=O)c2ccc(S(=O)(=O)c3ccccc3)cc2)nn1)(OCc1cn(CC(=O)c2ccc(S(=O)(=O)c3ccccc3)cc2)nn1)c1ccc(S(=O)(=O)c2ccccc2)cc1 (centres undefined),14 mm,14 mm,22 mm,25 mm,19 mm,19 mm,17 mm,15 mm,14 mm,34 mm,inactive,200 µg/mL,100 µg/mL,200 µg/mL,200 µg/mL,inactive,25 µg/mL,600 µg/mL,200 µg/mL,–,MIC (Staphylococcus aureus [11]): inactive; MIC (Candida albicans [18]): inactive
O=S(=O)(c1ccccc1)c1ccc(C(O)Cc2cn(Cc3ccccc3)nn2)cc1 (centres undefined),19 mm,17 mm,14 mm,20 mm,23 mm,20 mm,19 mm,19 mm,17 mm,30 mm,–,–,200 µg/mL,200 µg/mL,200 µg/mL,200 µg/mL,50 µg/mL,200 µg/mL,200 µg/mL,200 µg/mL,"MIC (Bacillus subtilis [12]; ATCC 6633, 24 h): 200 µg/mL; MIC (Priestia megaterium [13]): inactive; MIC (Candida albicans [18]; NRRL Y-477, 48 h): 200 µg/mL"
CC(Cc1cn(CC(=O)c2ccc(Br)cc2)nn1)(OCc1cn(CC(=O)c2ccc(Br)cc2)nn1)c1ccc(S(=O)(=O)c2ccccc2)cc1 (centres undefined),24 mm,14 mm,23 mm,24 mm,26 mm,26 mm,24 mm,15 mm,14 mm,32 mm,inactive,100 µg/mL,100 µg/mL,100 µg/mL,100 µg/mL,inactive,25 µg/mL,Not Active,100 µg/mL,100 µg/mL,MIC (Candida albicans [18]): inactive
CC(O)(Cc1cn(CC(=O)c2ccccc2)nn1)c1ccc(S(=O)(=O)c2ccccc2)cc1 (centres undefined),18 mm,19 mm,15 mm,22 mm,13 mm,19 mm,14 mm,15 mm,14 mm,32 mm,–,–,200 µg/mL,200 µg/mL,–,inactive,50 µg/mL,600 µg/mL,–,200 µg/mL,"MIC (Bacillus subtilis [12]; ATCC 6633, 24 h): 200 µg/mL; MIC (Priestia megaterium [13]): inactive; MIC (Klebsiella pneumoniae [15]): inactive; MIC (Escherichia coli [17]): inactive; MIC (Candida albicans [18]): inactive"
O=C(Cn1cc(CC(O)c2ccc(S(=O)(=O)c3ccccc3)cc2)nn1)c1ccc(Br)cc1 (centres undefined),22 mm,14 mm,19 mm,20 mm,24 mm,25 mm,22 mm,20 mm,17 mm,30 mm,inactive,200 µg/mL,200 µg/mL,100 µg/mL,200 µg/mL,200 µg/mL,50 µg/mL,500 µg/mL,100 µg/mL,200 µg/mL,"MIC (Candida albicans [18]; NRRL Y-477, 48 h): 200 µg/mL"
O=C(Cn1cc(COC(Cc2cn(CC(=O)c3ccc(S(=O)(=O)c4ccccc4)cc3)nn2)c2ccc(S(=O)(=O)c3ccccc3)cc2)nn1)c1ccc(S(=O)(=O)c2ccccc2)cc1 (centres undefined),17 mm,14 mm,inactive,19 mm,13 mm,14 mm,inactive,14 mm,inactive,20 mm,inactive,–,200 µg/mL,inactive,–,inactive,100 µg/mL,600 µg/mL,–,200 µg/mL,MIC (Priestia megaterium [13]): inactive; MIC (Klebsiella pneumoniae [15]): inactive; MIC (Escherichia coli [17]): inactive; MIC (Candida albicans [18]): inactive
O=C(Cn1cc(COC(Cc2cn(CC(=O)c3ccc(F)cc3)nn2)c2ccc(S(=O)(=O)c3ccccc3)cc2)nn1)c1ccc(F)cc1 (centres undefined),26 mm,19 mm,17 mm,20 mm,16 mm,15 mm,14 mm,22 mm,19 mm,32 mm,–,200 µg/mL,200 µg/mL,inactive,–,200 µg/mL,50 µg/mL,275 µg/mL,200 µg/mL,100 µg/mL,"MIC (Bacillus subtilis [12]; ATCC 6633, 24 h): 200 µg/mL; MIC (Escherichia coli [17]): inactive; MIC (Candida albicans [18]; NRRL Y-477, 48 h): 200 µg/mL"
O=C(Cn1cc(COC(Cc2cn(CC(=O)c3ccccc3)nn2)c2ccc(S(=O)(=O)c3ccccc3)cc2)nn1)c1ccccc1 (centres undefined),24 mm,17 mm,20 mm,24 mm,15 mm,23 mm,20 mm,23 mm,22 mm,20 mm,–,200 µg/mL,100 µg/mL,100 µg/mL,200 µg/mL,200 µg/mL,200 µg/mL,175 µg/mL,100 µg/mL,100 µg/mL,"MIC (Bacillus subtilis [12]; ATCC 6633, 24 h): 200 µg/mL; MIC (Candida albicans [18]; NRRL Y-477, 48 h): 200 µg/mL"
